Results taken from publication PMC2172688 (The Journal of Cell Biology, 2003).

Key:
Tsg101 UEV domain = molecular target: T1, Tsg101 UEV domain (Homo sapiens, UniProt Q99816); assay: BIAcore biosensor binding of Tsg101 UEV to immobilized GST–peptide fusions; details: relative to HIV-1 PTAP peptide
T1 sequence (Q99816 2-145 limits assumed): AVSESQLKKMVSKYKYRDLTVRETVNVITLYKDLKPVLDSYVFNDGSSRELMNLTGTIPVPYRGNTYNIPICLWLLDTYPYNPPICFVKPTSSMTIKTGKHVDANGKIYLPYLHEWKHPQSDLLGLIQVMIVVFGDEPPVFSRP
Summary of the method: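 Purified recombinant Tsg101 UEV domain was flowed over immobilized GST fusions of 10-amino-acid peptides spanning the central P(S/T)AP motifs of HIV-1 NL4–3 Gag, Tsg101 and Hrs. A mutant Gag PTAP peptide served as negative control. Binding was recorded at a range of UEV concentrations, and binding isotherms were plotted against concentration.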

[1] = molecular target: GST fusion of a 10-amino acid peptide spanning the PTAP motif of human Tsg101 (human); assay: SPR
[2] = molecular target: GST fusion of a 10-amino acid peptide spanning the PSAP motif of human Hrs (human); assay: SPR
[3] = molecular target: GST fusion of a 10-amino acid peptide spanning the PTAP motif of HIV-1 NL4-3 Gag (HIV-1 NL4-3); assay: SPR
[4] = molecular target: T2, Tsg101–Gal4p binding domain fusion, full-length wild-type Tsg101 (human, UniProt Q99816 1-390); assay: two-hybrid
T2 sequence (looked up): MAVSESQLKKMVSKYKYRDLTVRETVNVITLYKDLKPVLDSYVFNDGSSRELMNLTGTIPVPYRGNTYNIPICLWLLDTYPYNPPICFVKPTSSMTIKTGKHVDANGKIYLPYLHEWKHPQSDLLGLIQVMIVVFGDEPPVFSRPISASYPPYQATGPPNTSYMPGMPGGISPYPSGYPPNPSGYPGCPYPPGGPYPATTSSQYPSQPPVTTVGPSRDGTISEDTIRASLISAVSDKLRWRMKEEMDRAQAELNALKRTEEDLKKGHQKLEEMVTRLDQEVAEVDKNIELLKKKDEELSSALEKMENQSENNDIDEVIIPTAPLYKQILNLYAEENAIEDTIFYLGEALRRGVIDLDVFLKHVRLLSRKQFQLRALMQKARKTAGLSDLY

Molecule: SPTPSAPVPL [Hrs SPTPSAPVPL]
- binding affinity weaker than Tsg101 UEV binding to the HIV-1 PTAP peptide (Tsg101 UEV domain): sevenfold

Molecule: Tsg101 UEV domain (NH2-terminal ubiquitin E2 variant domain of Tsg101) (from UniProt Q99816 2-145) (domain or fragment)
- fold weaker binding affinity than for the HIV-1 PTAP peptide [1]: 4 fold
- fold weaker binding affinity than for the HIV-1 PTAP peptide [2]: 7 fold
- Kd [3]: 21 µM

Molecule: VIIPTAPLYK [Tsg101 VIIPTAPLYK]
- binding affinity weaker than Tsg101 UEV binding to the HIV-1 PTAP peptide (Tsg101 UEV domain): fourfold

B1: Hrs^ΔPSAP, Gal4p activation domain fusion (alanine substitution of the Hrs 348PSAP351 sequence) (natural protein, human, UniProt O14964 1-777, looked up)
chain: MGRGSGTFERLLDKATSQLLLETDWESILQICDLIRQGDTQAKYAVNSIKKKVNDKNPHVALYALEVMESVVKNCGQTVHDEVANKQTMEELKDLLKRQVEVNVRNKILYLIQAWAHAFRNEPKYKVVQDTYQIMKVEGHVFPEFKESDAMFAAERAPDWVDAEECHRCRVQFGVMTRKHHCRACGQIFCGKCSSKYSTIPKFGIEKEVRVCEPCYEQLNRKAEGKATSTTELPPEYLTSPLSQQSQLPPKRDETALQEEEELQLALALSQSEAEEKERLRQKSTYTSYPKAEPMPSASSAPPASSLYSSPVNSSAPLAEDIDPELARYLNRNYWEKKQEEARKSPTAAAAVPLTEPAAQPGEGHAAPTNVVENPLPETDSQPIPPSGGPFSEPQFHNGESEESHEQFLKALQNAVTTFVNRMKSNHMRGRSITNDSAVLSLFQSINGMHPQLLELLNQLDERRLYYEGLQDKLAQIRDARGALSALREEHREKLRRAAEEAERQRQIQLAQKLEIMRQKKQEYLEVQRQLAIQRLQEQEKERQMRLEQQKQTVQMRAQMPAFPLPYAQLQAMPAAGGVLYQPSGPASFPSTFSPAGSVEGSPMHGVYMSQPAPAAGPYPSMPSTAADPSMVSAYMYPAGATGAQAAPQAQAGPTASPAYSSYQPTPTAGYQNVASQAPQSLPAISQPPQSSTMGYMGSQSVSMGYQPYNMQNLMTTLPSQDASLPPQQPYIAGQQPMYQQMAPSGGPPQQQPPVAQQPQAQGPPAQGSEAQLISFD
- fold reduction of binding against wild-type Hrs [4]: ~2 fold
